ChEMBL document CHEMBL1156069, “Optimising metabolic stability in lipophilic chemical space: the identification of a metabolically stable pyrazolopyrimidine CRF-1 receptor antagonist” (Bioorg Med Chem Lett, 2009)

Tests used:
[1] = molecular target: T1, Corticotropin-releasing factor receptor 1 (Homo sapiens, UniProt P34998); experiment: Antagonist activity at human recombinant CRF1 receptor expressed in CHO cells assessed as inhibition of CRF-induced cAMP production; assay type: functional, cell-based
T1 sequence (P34998 whole entry): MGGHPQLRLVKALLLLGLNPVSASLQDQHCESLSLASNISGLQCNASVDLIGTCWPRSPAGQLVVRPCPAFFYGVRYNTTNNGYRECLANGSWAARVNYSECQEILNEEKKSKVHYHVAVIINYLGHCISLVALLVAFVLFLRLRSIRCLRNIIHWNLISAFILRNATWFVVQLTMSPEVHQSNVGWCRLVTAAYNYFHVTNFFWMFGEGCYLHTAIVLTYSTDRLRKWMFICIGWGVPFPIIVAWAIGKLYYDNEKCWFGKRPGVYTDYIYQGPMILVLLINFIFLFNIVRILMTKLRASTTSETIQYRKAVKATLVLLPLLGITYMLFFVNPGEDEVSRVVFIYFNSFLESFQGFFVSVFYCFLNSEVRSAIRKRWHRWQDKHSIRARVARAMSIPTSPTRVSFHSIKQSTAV
Method in brief: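 CHO cells stably expressing recombinant human CRF-1, grown in DMEM:F12 with 10% FBS, 1% Glutamax and Geneticin at 37 °C, 5% CO2 to 70% confluence. hCRF (10 nM final) added with compound to 10,000 cells/well in PBS with IBMX. cAMP read by enzyme-fragment complementation kit. 0.5-log serial dilutions, repeated tests, 4-parameter logistic IC50. Ki by Cheng–Prusoff from agonist EC50 measured the same day.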

[2] = test system: Liver microsomes; experiment: Intrinsic clearance in human liver microsomes assessed per mg of protein; assay type: ADME, Microsome
[3] = test system: Liver microsomes; experiment: Intrinsic clearance in rat liver microsomes assessed per mg of protein; assay type: ADME, Microsome
[4] = Chemical stability of the compound; assay type: physicochemical
[5] = Volume of distribution in rat at 0.1 mg/kg, iv and 5 mg/kg, po; assay type: ADME, organism-based; settings: in vivo
[6] = Clearance in rat at 0.1 mg/kg, iv and 5 mg/kg, po; assay type: ADME, organism-based; settings: in vivo
[7] = Half life in rat at 0.1 mg/kg, iv and 5 mg/kg, po; assay type: ADME, organism-based; settings: in vivo
[8] = Bioavailability in rat at 0.1 mg/kg, iv and 5 mg/kg, po; assay type: ADME, organism-based; settings: in vivo
[9] = Chemical stability at pH 1.2 assessed as compound remaining at 50 degC after 14 days; assay type: physicochemical; settings: buffer, read-out: Stability

Ki [1] [nM] | clearance [2] [µL/min/mg] | clearance [3] [µL/min/mg] | Stability [4] | Vd [5] [L/kg] | clearance [6] [mL/min/kg] | half-life [7] [h] | bioavailability [8] [%] | remaining at 336 h [9] [%] | SMILES
42 | 64 | 72 | – | – | – | – | – | – | CCC(CC)Nc1nc(C)nc2c1c(C)nn2-c1ccc(OC)cc1C
76 | 23 | 41 | – | – | – | – | – | – | CCC[C@H](CO)Nc1nc(C)nc2c1c(C)nn2-c1ccc(OC)cc1C
35 | < 12 | 24 | – | – | – | – | – | – | COc1ccc(-n2nc(C)c3c(NC(C4CC4)C4CC4)nc(C)nc32)c(C)c1
129 | 80 | 117 | – | – | – | – | – | – | CCCN(CCO)c1nc(C)nc2c1c(C)nn2-c1ccc(OC)cc1C
1410 | 18 | 22 | – | – | – | – | – | – | CCCN(CC(=O)N(C)C)c1nc(C)nc2c1c(C)nn2-c1ccc(OC)cc1C
210 | 37 | 53 | – | – | – | – | – | – | CC[C@H](COC)Nc1nc(C)nc2c1c(C)nn2-c1ccc(OC)cc1C
124 | 29 | 58 | – | – | – | – | – | – | CCCNCc1nc(Nc2nc(C)nc3c2c(C)nn3-c2ccc(OC)cc2C)no1
1130 | < 7 | 23 | – | – | – | – | – | – | CC[C@H](CO)Nc1nc(C)nc2c1c(C)nn2-c1ccc(OC)cc1C
101 | 147 | < 11 | – | – | – | – | – | – | CCCN(CCOC)c1nc(C)nc2c1c(C)nn2-c1ccc(C#N)cc1C
2500 | 196 | 85 | – | – | – | – | – | – | CCCNCc1cncn1Nc1nc(C)nc2c1c(C)nn2-c1ccc(OC)cc1C
117 | 117 | 104 | – | – | – | – | – | – | CCN(CCOC)c1nc(C)nc2c1c(C)nn2-c1ccc(OC)cc1C
275 | 17 | 22 | – | – | – | – | – | – | CCCN(CCOC)c1nc(C)nc2c1c(C)nn2-c1ccc(C(N)=O)cc1C
400 | 96 | 67 | – | – | – | – | – | – | CCCNCc1nccn1Nc1nc(C)nc2c1c(C)nn2-c1ccc(OC)cc1C
84 | 51 | 66 | – | – | – | – | – | – | CCCNCc1noc(Nc2nc(C)nc3c2c(C)nn3-c2ccc(OC)cc2C)n1
620 | < 7 | 27 | – | – | – | – | – | – | CC[C@@H](CO)Nc1nc(C)nc2c1c(C)nn2-c1ccc(OC)cc1C
13 | 172 | 23 | – | – | – | – | – | – | CCCN(CCOC)c1nc(C)nc2c1c(C)nn2-c1ccc(OC)cc1C
996 | 34 | 40 | – | – | – | – | – | – | CCCNCc1nnc(Nc2nc(C)nc3c2c(C)nn3-c2ccc(OC)cc2C)o1
132 | 16 | 387 | – | – | – | – | – | – | CCCN(CCOC)c1nc(C)nc2c1cnn2-c1ccc(OC)cc1C
43 | 117 | 163 | – | – | – | – | – | – | CCCN(CCOC)c1nc(C)nc2c1c(C)nn2-c1ccc(OC)nc1C
17 | 218 | 159 | – | – | – | – | – | – | CCCN(CCOC)c1nc(C)nc2c1c(C)nn2-c1ccc(OC)nc1OC
574 | 10 | 36 | – | – | – | – | – | – | CCC[C@@H](CO)Nc1nc(C)nc2c1c(C)nn2-c1ccc(OC)cc1C
32 | < 11 | 25 | Stable | 7 | 27 | 1.9 | 43 | 51 | COc1ccc(-n2ncc3c(NC(C4CC4)C4CC4)nc(C)nc32)c(C)c1
9 | > 320 | – | – | – | – | – | – | – | CCCCN(CC)c1nc(C)nc2c1c(C)nn2-c1c(C)cc(C)cc1C
577 | 38 | 13 | – | – | – | – | – | – | CCCN(CCOC)c1nc(C)nc2c1c(C)nn2-c1ccc(C(N)=O)nc1C
85 | 15 | 246 | – | – | – | – | – | – | CCC(CC)Nc1nc(C)nc2c1cnn2-c1ccc(OC)cc1C
135 | 52 | 105 | – | – | – | – | – | – | CC[C@@H](COC)Nc1nc(C)nc2c1c(C)nn2-c1ccc(OC)cc1C
193 | 66 | 47 | – | – | – | – | – | – | COCCN(CCOC)c1nc(C)nc2c1c(C)nn2-c1ccc(OC)cc1C
632 | 151 | 166 | – | – | – | – | – | – | CCCN(CCOC)c1nc(C)nc2c1c(C)nn2-c1ccc(C#N)cc1C#N
74 | 86 | 90 | – | – | – | – | – | – | CCCN(CCOC)c1nc(C)nc2c1c(C)nn2-c1ccc(OC)cc1OC
183 | 160 | 206 | – | – | – | – | – | – | CCCN(CCOC)c1nc(C)nc2c1c(C)nn2-c1cnc(N(C)C)cc1C
